Most compounds without a hit are left out; they make up all but 3.6% or so of the library.
SR-BI DiI-HDL act = activators of SR-BI mediated DiI-HDL uptake, primary screen, ldlA[mSR-BI] CHO cells, DiI fluorescence. 3 h; 100 = double the neutral-control signal. activation, % at 12.5 µM. 0.096% of 320,000 active. AID 504775, 2011;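 active = mean replicate activation of at least 60% and every replicate at or above 60%; inconclusive = mean or all-replicate condition met, but not both; inactive = mean below 60% and not all replicates reaching 60%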;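 also: 0% = median plate neutral-control signal and 100% = twice that signal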
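Material – SR-BI-overexpressing, LDLR-lacking CHO cells · Medium – BSA-supplemented, HEPES-buffered Ham's F12, pH 7.4 · Doses – single concentration · Times – compound with DiI-HDL co-incubation, 3 h at 37 °C · Measured by – bottom-read fluorescence, 550/595 nm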
Wnt act = Wnt/beta-catenin pathway activators, primary screen, cell-based, plate reader, single point; Wnt/beta-catenin reporter cell assay, activator; activation, % at 9.35 µM; 1.2% of 300,000 active; AID 743398, 2014; in the data active = activation above about 30%, passing the limit was not always enough; inconclusive = no clear call, values can overlap the other calls;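 also: 0% = neutral control wells and 100% = positive control wells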
SR-BI DiI inh = inhibitors of SR-BI mediated HDL lipid uptake, primary screen, ldlA[mSR-BI] cells, fluorescence, single point; Scavenger receptor class B member 1 (Mus musculus), Q61009; ldlA[mSR-BI] CHO cells, DiI-HDL uptake fluorescence, 3 h; 0.96% of 320,000 active; inhibition, % at 12.5 µM;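 active = mean replicate inhibition of at least 70% and a set share of replicates each scoring 70 or more; inconclusive = meets just one of the two criteria; inactive = fails both criteria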;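 also: 0% = median of neutral control wells and 100% = median of positive control wells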
HSF-1 act = HSF-1 activators, primary screen, NIH3T3-HGL cells, MG132 stress, luminescence, single point. activation, % at 9 µM. 1.7% of 300,000 active. AID 504408, 2011. NIH3T3-HGL HSF-1 luciferase reporter, 8 h; 100% = twice DMSO control signal;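 active = mean replicate activation of at least 50% with a set share of replicates each reaching 50%; inconclusive = only one of those two conditions met; inactive = mean below 50% and too few replicates reaching it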;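 also: 0% = median of the neutral control wells and 100% = twice that signal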
MITF act = activators of MITF-driven TRPM1 promoter reporter, primary screen, cell-based, SK-MEL-5, luciferase, single point; SK-MEL-5 TRPM1-promoter luciferase, 24 h; % of positive control, neutral wells = 0; 0.75% of 300,000 active; activation, % at 12.5 µM;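 active = mean activation of at least 80% with every replicate also reaching 80%; inconclusive = mean reaches 80% but some replicate falls short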;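 also: 0% = neutral control wells and 100% = parthenolide positive control wells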
The depositor's hits bear a star; u = inconclusive; x = no result given.

SMILES	SR-BI DiI-HDL act	Wnt act	SR-BI DiI inh	HSF-1 act	MITF act
CC(=O)c1cccc(OCc2cc(C(=O)N(C)Cc3cnccn3)no2)c1	3.3	13.0	-3.3	30.2	95.8*
CCn1c(=O)cc(SCC(=O)N2CCN(c3ccccc3F)CC2)c2ccccc21	-42.9	2.0	42.9	54.2*	x
C=CCNc1nc(-c2cccc(OC)c2O)nc2ccccc12	-75.9	x	75.9*	-2.9	1.9
CCOC(=O)[C@]12CCC=C1N(Cc1ccccc1)C(=O)[C@H](CC(=O)NCc1cccc(C(F)(F)F)c1)C2	x	-2.1	x	x	x
CCOc1ccc(S(=O)(=O)Nc2cccc(C(=O)N3CCN(c4ccccn4)CC3)c2)cc1	x	-1.6	x	x	x
NCCCC(C(=O)O)N(C(=O)OCc1ccccc1)C(=O)OCc1ccccc1 (configuration not stated)	x	2.2	x	x	x
C=C(CCC(=O)c1ccccc1)C(=O)c1ccccc1	6.0	59.8*	-6.0	102.6*	-5.2
COc1cccc(NC(=S)N(CCCN2CCN(C)CC2)Cc2ccco2)c1	13.2	-0.8	-13.2	61.0*	8.3
CC1=CC(c2ccccc2)NC(=S)N1 (configuration not stated)	-33.7	x	33.7	-6.0	-0.3
CCOC(=O)c1sc(NC(=O)c2ccc(Cl)s2)cc1C	-21.2	24.5	21.2	41.6	63.0
COc1cc(OC)cc(-c2sc3ccc(OC)cc3c2C#CCO)c1	-78.7	-0.6	78.7*	x	17.1
Cc1ccc(OCC(=O)Nc2ccccc2[N+](=O)[O-])c(Br)c1	-18.0	63.6*	18.0	55.2*	79.0
Cc1ccc(OCCn2c(=O)n(C)c3ccccc32)cc1	1.3	13.4	-1.3	58.8*	39.4
CC1CC=C(O)C12OCC(C)(C)CO2 (configuration not stated)	27.3	-1.9	-27.3	x	-6.9
O=C(Nc1ccc2c(c1)OCO2)c1ccc(Br)o1	11.9	15.0	-11.9	22.6	39.4
COCCCNc1nc2nonc2nc1N1CCN(Cc2cccc(C)c2)CC1	-51.9	-4.6	52.0	63.1*	-10.9
c1ccc(Nc2nc(-c3cccs3)cs2)nc1	8.0	-2.6	-8.0	28.5	x
C=CCN1C[C@H](COC(=O)c2cccc(C)c2)Oc2cccc(F)c2S1(=O)=O	x	-3.5	x	x	x
COc1ccc2oc(=O)c(C(=O)N3CCN(c4ccccc4)CC3)cc2c1	-0.7	1.6	12.4	81.5*	15.1
Cc1cc(C(=O)Nc2ccc3ccccc3c2)c(C)o1	-25.6	34.1*	25.6	65.8*	69.6
O=C(C#Cc1ccccc1)Nc1ccc(F)cc1	-17.6	8.2	17.6	41.4	x
CN(CC(=O)Nc1cccc(S(=O)(=O)N(C)c2ccccc2)c1)Cc1cccs1	x	-1.6	x	x	x
Cc1nn(-c2ccccc2)c(N)c1Sc1cccc([N+](=O)[O-])c1	0.6	1.6	-0.6	7.5	7.2
CSc1ccc(/C=N/NC(=O)c2ccc(C)c(C)c2)cc1	8.6	0.1	-8.6	18.3	21.1
CCN(CC)C(=O)C1=C(C)N(Cc2ccccc2)C(=O)C(CC(=O)NC2CCCCC2)C1 (configuration not stated)	x	-1.4	x	x	x
SMILES	SR-BI DiI-HDL act	Wnt act	SR-BI DiI inh	HSF-1 act	MITF act
CC(=O)N1CCN(C(=O)CNC(=O)c2ccc(C)s2)CC1	5.3	-2.5	-5.3	x	-1.7
Cn1c(=O)c(=O)n(C)c2cc(S(=O)(=O)CCC(=O)Nc3ccccc3C(F)(F)F)ccc21	x	-0.6	x	x	x
CCc1ccc(Nc2nnc(SCC(=O)Nc3cccc(S(=O)(=O)NC4=NCCCCC4)c3)s2)cc1	-7.8	x	7.8	54.6*	58.0
C[C@@H]1ON(C)[C@H]2C[C@H]3c4[nH]c5cccc(-c6ccc7c(c6)OCO7)c5c4CCN3C(=O)[C@@H]12	x	-2.1	x	x	x
Nc1c(C(=O)N2CCCCC2)sc2nc3c(cc12)CCCC3	x	-1.8	x	-1.7	79.7
CC(=O)c1sc(N/N=C/c2cccc([N+](=O)[O-])c2)nc1C	-21.8	14.6	21.8	45.3	105.0*
O=S1(=O)N[C@@H](Cc2ccccc2)COc2cccc(N3CCSCC3)c21	x	-5.9	x	x	x
